Calls of active or inactive are those of the source. The calls are words filed in the database; no cut-off is given here.
Tests used:
Mus musculus [1] = test: Antitumor immunity against mouse SM1 cells implanted in flank of immunocompetent C57BL/6 mouse assessed as increase in antitumor M1 macrophages at 25 mg/kg, ip administered 1 week post-implantation by flow cytometry; format: functional, organism-based
[2] = Mutagenicity in Salmonella typhimurium TA1537 assessed as induction of >= 3 fold increase in revertant colonies at 1.5 to 1000 ug/well in absence of S9 fraction by Ames test; format: toxicity; conditions: salmonella enterica subsp. enterica serovar typhimurium
Outline: (§1)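 Ames test with S. typhimurium TA98 and TA1537, with and without S9 mix. A positive call required a ≥ 2-fold (TA98) or ≥ 3-fold (TA1537) rise in mean revertant colonies over the concurrent negative/solvent control.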

Mus musculus [3] = test: Antitumor immunity against mouse SM1 cells implanted in flank of immunocompetent C57BL/6 mouse assessed as infiltration of intratumoral CD8+ cells at 25 mg/kg, ip administered 1 week post-implantation by flow cytometry; format: functional, organism-based
Mus musculus [4] = test: Antitumor activity against mouse SM1 cells implanted in flank of immunocompetent C57BL/6 mouse assessed as reduction in tumor growth at 25 mg/kg, ip administered 1 week post-implantation measured for 18 days; format: functional, organism-based
Outline: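 SM1 cells passaged in vivo mouse to mouse at least five times; 1.0 × 10^6 cells in 100 µL PBS injected subcutaneously into female C57BL/6 mice 4-6 weeks old, 10 per group. Treatment ip 25 mg/kg or 100 µL PBS vehicle, five days a week until control tumors reached maximum size. Tumor volume from calipers as L × W2/2.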

[5] = Mutagenicity in Salmonella typhimurium TA98 assessed as induction of >= 2 fold increase in revertant colonies at 1.5 to 1000 ug/well in absence of S9 fraction by Ames test; format: toxicity; conditions: salmonella enterica subsp. enterica serovar typhimurium; outline: as §1
Mus musculus [6] = test: Antitumor immunity against mouse SM1 cells implanted in flank of immunocompetent C57BL/6 mouse assessed as increase in ratio of M1/M2 macrophages at 25 mg/kg, ip administered 1 week post-implantation by flow cytometry; format: functional, organism-based
[7] = molecular target: T1, Protein deacetylase HDAC6 (Mus musculus) (UniProt Q9Z2V5); test: Inhibition of HDAC6 in mouse SM1 cells assessed as effect on acetylated histone H3 level at 5 uM after 24 hrs by Western blot analysis; format: cell-based
T1 sequence (whole entry): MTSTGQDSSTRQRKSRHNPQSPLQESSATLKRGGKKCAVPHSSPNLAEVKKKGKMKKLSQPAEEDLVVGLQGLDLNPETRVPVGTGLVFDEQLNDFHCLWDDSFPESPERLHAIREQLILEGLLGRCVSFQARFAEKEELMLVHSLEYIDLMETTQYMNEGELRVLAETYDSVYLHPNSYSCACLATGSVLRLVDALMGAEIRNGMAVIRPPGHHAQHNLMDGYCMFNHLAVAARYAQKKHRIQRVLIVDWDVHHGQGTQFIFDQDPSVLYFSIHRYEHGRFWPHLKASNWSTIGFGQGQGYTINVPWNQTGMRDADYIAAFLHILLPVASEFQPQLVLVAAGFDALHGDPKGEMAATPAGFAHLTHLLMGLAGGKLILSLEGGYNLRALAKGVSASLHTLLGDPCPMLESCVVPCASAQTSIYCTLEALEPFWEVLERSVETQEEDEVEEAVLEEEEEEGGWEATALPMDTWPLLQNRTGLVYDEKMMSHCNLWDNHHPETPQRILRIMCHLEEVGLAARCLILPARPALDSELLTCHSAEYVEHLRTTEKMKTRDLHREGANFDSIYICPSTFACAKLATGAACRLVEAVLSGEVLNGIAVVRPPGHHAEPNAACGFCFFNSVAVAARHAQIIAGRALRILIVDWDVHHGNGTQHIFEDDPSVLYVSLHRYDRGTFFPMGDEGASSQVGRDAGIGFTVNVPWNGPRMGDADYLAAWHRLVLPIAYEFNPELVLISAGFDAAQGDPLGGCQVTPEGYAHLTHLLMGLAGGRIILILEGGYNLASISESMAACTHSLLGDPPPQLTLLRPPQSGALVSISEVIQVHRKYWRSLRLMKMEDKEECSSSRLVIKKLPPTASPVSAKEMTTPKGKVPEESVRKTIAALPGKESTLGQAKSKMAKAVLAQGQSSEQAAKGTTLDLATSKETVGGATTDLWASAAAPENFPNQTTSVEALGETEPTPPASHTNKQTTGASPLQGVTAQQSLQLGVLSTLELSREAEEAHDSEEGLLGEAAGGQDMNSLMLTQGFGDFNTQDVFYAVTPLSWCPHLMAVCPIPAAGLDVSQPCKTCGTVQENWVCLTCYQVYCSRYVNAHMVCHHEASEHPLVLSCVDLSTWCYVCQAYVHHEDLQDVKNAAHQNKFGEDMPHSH

[8] = Cytotoxicity against mouse SM1 cells at 0.1 to 25 uM by ApoTox-Glo triplex assay; format: cell-based
Outline: (§2)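 SM1 cells treated with HDAC inhibitors, with pan-HDACi and assay controls on every plate. ApoTox-Glo triplex readout: viability fluorescence 400Ex/505Em, cytotoxicity fluorescence 485Ex/520Em, then caspase 3/7 reagent read by luminescence for apoptosis.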

[9] = molecular target: Histone deacetylase (Mus musculus) (UniProt Q8VH37+Q9Z2V6+Q9Z2V5+O09106+Q8C2B3+P70288+O88895+Q91WA3+Q99N13+Q6NZM9+Q6P3E7); test: Inhibition of HDAC in mouse SM1 cells at 0.1 to 25 uM measured after 1 hr by HDAC-Glo 1/2 luminescent assay; format: cell-based
Outline: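 Cells plated at 10,000 per well overnight, then after 24 h treated with compound for 1 h at 37 °C, 5% CO2. HDAC-Glo I/II developer mixed with substrate and added to wells; luminescence read every 2 min for 1 h 15 min.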

Mus musculus [10] = test: Antitumor immunity against mouse SM1 cells implanted in flank of immunocompetent C57BL/6 mouse assessed as increase in infiltration of NKT cells at 25 mg/kg, ip administered 1 week post-implantation by flow cytometry; format: functional, organism-based
[11] = Half life in mouse liver microsomes in presence of NADPH; format: ADME, Microsome
Outline: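 Liver microsomal stability in mouse and human microsomes with NADPH; half-life in minutes.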

[12] = Half life in human hepatocytes; format: ADME, cell-based, Hepatocyte
Outline: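 Half-life in minutes measured in mouse and human hepatocytes.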

[13] = Induction of cell death in mouse SM1 cells at 0.1 to 25 uM; format: cell-based
[14] = molecular target: T1, Protein deacetylase HDAC6 (Mus musculus); test: Inhibition of HDAC6 in mouse SM1 cells assessed as reduction in IL-6 stimulated STAT3 phosphorylation at Y705 residue at 5 uM pretreated for 1 hr followed by IL-6 stimulation for overnight by western blot analysis; format: cell-based
Outline: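 SM1 cells pretreated with 5 µM compound, then IL-6 overnight. Lysed in RIPA buffer with protease and phosphatase inhibitors, sonicated, protein quantified by BCA. Immunoblot for PD-L1 and STAT3 Y705 phosphorylation.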

[15] = Effect on cell viability in mouse SM1 cells up to 10 uM by ApoTox-Glo triplex assay; format: cell-based; outline: as §2
[16] = Mutagenicity in Salmonella typhimurium TA1537 assessed as induction of >= 3 fold increase in revertant colonies at 1.5 to 1000 ug/well in presence of S9 fraction by Ames test; format: toxicity, subcellular; conditions: salmonella enterica subsp. enterica serovar typhimurium; outline: as §1
[17] = Induction of apoptosis in mouse SM1 cells at 0.1 to 25 uM by caspase3/7 reagent based luminescence assay; format: cell-based; outline: as §2

SMILES: O=C(NCCc1cc(C(=O)NO)no1)c1ccc(Cl)c(Cl)c1
- Activity (Mus musculus [1]): Active
- Activity [2]: Non-Toxic
- Activity (Mus musculus [3]): Active
- inhibition (Mus musculus [4]): Active
- Activity [5]: Non-Toxic
- Activity (Mus musculus [6]): Active
- inhibition [7]: inactive
- Activity [8]: Non-Toxic
- inhibition [9]: Active
- Activity (Mus musculus [10]): Active
- half-life [11]: 0.617 h
- half-life [12]: 1.8 h
- Activity [13]: Non-Toxic
- inhibition [14]: Active
- Activity [15]: Non-Toxic
- Activity [16]: Non-Toxic
- Activity [17]: Non-Toxic
